SIAE inh: human SIAE inhibitors, primary screen, biochemical, fluorescence polarization, FP-Rh probe, 1536-well HTS | Sialate O-acetylesterase (Homo sapiens), Q9HAT2 | SIAE FP-Rh probe binding | inhibition, % at 9.66 µM | actives 0.69% (n = 370,000) | AID 1053197, 2014;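 active means inhibition above a cutoff: mean of compounds within the control limits plus 3 SD of those, cut at about 17% in these data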
RBBP9 inhibitor: human RBBP9 inhibitors, primary screen, biochemical, fluorescence polarization, FP-Rh probe, HTS; inhibition, % at 7.94 µM; recombinant RBBP9; AID 1515, 2009; actives 0.2% (n = 220,000);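 active means inhibition above the campaign mean of all tested compounds plus 3 SD, cut at about 14% in these data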
Target sequence (O75884 whole entry, looked up): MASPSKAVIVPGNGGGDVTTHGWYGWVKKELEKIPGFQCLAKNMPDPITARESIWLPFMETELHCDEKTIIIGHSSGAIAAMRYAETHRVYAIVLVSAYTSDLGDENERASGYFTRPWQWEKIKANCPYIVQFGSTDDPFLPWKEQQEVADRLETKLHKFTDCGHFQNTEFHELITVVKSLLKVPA
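Test system: recombinant human RBBP9; Timing: 30 min then 45 min, 25 °C; Detection: fluorescence polarization; Control set: RBBP9 with DMSO as uninhibited control, no-protein wells as full inhibition; Compound dosing: one concentration, 7.94 µM nominal, 0.794% DMSO; Probe or stimulus: FP-Rh activity-based probe, 375 nM before mixing.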
mABHD4 FP: ABHD4 inhibitors, primary screen, biochemical, fluorescence polarization, mouse; (Lyso)-N-acylphosphatidylethanolamine lipase (Mus musculus), Q8VD66; purified mABHD4, FP-Rh probe fluorescence polarization; inhibition, % at 8.92 µM; actives 0.54% (n = 370,000); AID 720543, 2013;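 active means inhibition exceeding the mean over every tested compound plus 3 SD, cut at about 30% in these data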
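System: mouse ABHD4 enzyme, wild type / Medium: HEPES pH 7.0, NaCl, Pluronic buffer / Reagent: FP-Rh activity-based fluorescent probe / Control set: S159A mutant high control, sample median low control / Detection: fluorescence polarization with parallel and perpendicular emission, 525/598 nm / Schedule: 45 min + 60 min at 25 °C / Compound dosing: 8.92 µM, single dose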
HTRA1 inh: HTRA1 serine protease inhibitors, primary screen, biochemical, fluorescence polarization, HTS; Q92743; recombinant HTRA1, FP-rhodamine activity-based probe; inhibition, % at 5.96 µM; actives 0.5% (n = 340,000); AID 504803, 2011; in the data active means inhibition above about 36%
RBBP9 inh conf: human RBBP9 inhibitors, retest, confirmation, biochemical, fluorescence polarization, FP-Rh probe, triplicate. shares compounds with RBBP9 inhibitor. recombinant RBBP9. actives 36% (n = 410). inhibition, % at 7.94 µM;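 active means inhibition above the hit cutoff derived for the primary screen, cut at about 15% in these data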
HTRA1 inh conf: HTRA1 protease inhibitors, retest, confirmation, biochemical, fluorescence polarization; shares compounds with HTRA1 inh; recombinant HTRA1, FP-rhodamine activity-based probe; inhibition, % at 5.96 µM; actives 66% (n = 1,600); AID 540248, 2011;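 active means mean inhibition over three repeats above a set limit taken from the earlier primary screen, cut at about 37% in these data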;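 further: inhibitors block probe binding so polarization drops and inhibition rises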
mABHD4 conf: ABHD4 inhibitors, retest, confirmation, biochemical, fluorescence polarization, mouse. shares compounds with mABHD4 FP. purified mABHD4, FP-Rh probe fluorescence polarization. inhibition, % at 8.92 µM. actives 55% (n = 1,800). AID 720658, 2013;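 active means mean inhibition across replicates above the hit cutoff set in the primary screen, cut at about 30% in these data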
SIAE confirm: human SIAE inhibitors, retest, confirmation, biochemical, fluorescence polarization, FP-Rh probe, triplicate | AID 1117263, 2014 | actives 13% (n = 2,300) | inhibition, % at 9.66 µM | shares compounds with SIAE inh | SIAE FP-Rh activity-based probe;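 active means mean inhibition of the replicates above the hit cutoff set in the primary screen, cut at about 17% in these data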;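 further: inhibitors lower polarization as more probe stays unbound to SIAE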
A number is an active result; 0 = inactive; - = no result given; ! = a repeat was not active. Most compounds without a hit are left out; they make up all but 1.4% or so of the library.

SMILES | SIAE inh | RBBP9 inhibitor | mABHD4 FP | HTRA1 inh | RBBP9 inh conf | mABHD4 conf | SIAE confirm | others
COc1ccc(C(CNC(=O)COc2cccc(C(F)(F)F)c2)N2CCCC2)cc1 (configuration not stated) | 0 | - | 0 | 0 | - | - | -
Cc1c2cc(O)c(=O)cc-2oc2cc(O)c(O)cc12 | 56 | 43! | 35 | 49 | 83 | - | 104 | HTRA1 inh conf=125
Cn1cnnc1Sc1ccc(/C=C(\CCC(=O)O)c2nc3ccccc3s2)cc1[N+](=O)[O-] | 0 | 0 | 0 | 0 | - | - | -
CC(=O)N1CCCN(S(=O)(=O)c2ccc3c(c2)c(=O)n(C)c(=O)n3C)CC1 | 0 | - | 0 | - | - | - | -
COC[C@H]1CCCN1c1ccc2c(c1)O[C@@H](COCc1ccccc1)CN([C@@H](C)c1ccccc1)S2(=O)=O | 0 | - | 0 | - | - | - | -
O=c1c(O[C@@H]2O[C@H](CO)[C@H](O)[C@H](O)[C@H]2O)c(-c2ccc(O)c(O)c2)oc2cc(O)cc(O)c12 | - | 0 | - | - | - | - | -
COc1ccccc1C=NN1C(=O)CSC1=S | 0 | - | 0 | 0 | - | - | -
COc1ccc(CNS(=O)(=O)CC2NCc3ccc(C)cc32)cc1 (configuration not stated) | 0 | - | 0 | - | - | - | -
COc1ccc(O)c(C=Nc2cc(NC(C)=O)c(Cl)cc2Cl)c1 | 18 | 15 | 0 | 0 | 0 | - | 0
COc1ccc(S(=O)(=O)N(C(=O)c2ccco2)c2cc3sc(=O)oc3c3ccccc23)cc1 | 0 | 29 | 54 | 0 | 0 | 31 | -
COc1ccc(-n2nnc3c(=O)n(C/C=C/c4ccccc4)cnc32)cc1 | 21 | 15 | 0 | 0 | 0 | - | 0
CC(=O)NS(=O)(=O)c1ccc(NC(=O)c2ccc(Cl)cc2[N+](=O)[O-])cc1 | 0 | 0 | 0 | 0 | - | - | -
COc1ccc2c(c1)c1ccc3c(c1n2C)C(=O)C=CC3=O | 0 | 63 | 67 | 0 | 71 | 68 | -
Cc1c(C#N)c(N)nc(Cl)c1C#N | 0 | 0 | 0 | 0 | - | - | -
Cc1cccc2c(N=O)c(O)[nH]c12 | 46 | 24 | 0 | 0 | 53 | - | 42
CCC(=O)Oc1ccc(C/C(=N\O)c2ccc(O)cc2O)o1 | 37 | 31 | 0 | 0 | 52 | - | 28
c1coc(-c2nc(-c3ccco3)c(-c3ccco3)nc2-c2ccco2)c1 | 29 | 26 | 54 | 74 | 19 | 43 | 0
O=C(CC1Nc2cccc3cccc(c23)NC1=O)Nc1ccccc1 (configuration not stated) | 23 | 16 | 32 | 72 | 0 | 42 | 0 | HTRA1 inh conf=0
O=C(N/N=C\c1cn(-c2ccccc2)nc1-c1ccccc1)c1ccc(Br)o1 | 0 | 0 | 0 | 0 | - | - | -
CCOc1ccc(N2C(=O)CNC2=S)cc1 | 0 | 0 | 0 | 0 | - | - | -
Cc1ccc(S(=O)(=O)N(C(=O)c2ccco2)c2cc3sc(=O)oc3c3ccccc23)cc1 | 34 | 40 | 50 | 0 | 0 | 0 | 0
CCOc1ccc(S(=O)(=O)N(C(=O)c2ccco2)c2cc3sc(=O)oc3c3ccccc23)cc1 | 18 | 30 | 42 | 0 | 0 | 0 | 0
Cc1cc(O)ccc1N=Cc1c(C(F)(F)F)[nH][nH]c1=O | 73 | 39 | 109 | 104 | 0 | 0 | 0 | HTRA1 inh conf=0
COc1ccc2[nH]c3c(NCCC4=CCCCC4)ncnc3c2c1 | 50 | 15 | 39 | 0 | 30 | 61 | 45
Cc1ccccc1-c1cc2nc(Oc3ccc4c(c3)OCO4)n(C)c(=O)c2s1 | 0 | - | 0 | - | - | - | -
O=C1C(CSCc2ccccc2)NC(=S)N1c1ccccc1 (configuration not stated) | 100 | 30 | 0 | - | 20 | - | 0

Screens (PubChem)
